Results taken from ChEMBL document CHEMBL1221356, “Synthesis and evaluation of antimigratory and antiproliferative activities of lipid-linked [13]-macro-dilactones” (Bioorg Med Chem Lett, 2010).
≈ marks a conversion by molar mass, not a printed value. Calls of active or inactive are those of the source. The calls are words filed in the database; no cut-off is given here.

Tests used:
[1] = system: MDA-MB-435; experiment: Antimigratory activity against human MDA-MB-435 cells assessed as mean rate of migration by wound closure assay; format: functional, cell-based
In short: (§1)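 Screening scratch-wound assay on confluent monolayers in 24-well plates. Medium changed to fresh medium with 100 µM compound or 1% DMSO; wounds of 0.5–1.0 mm2 scraped with a micropipet tip 30 min later. Scored closed/open by inverted microscopy every 12 h for 72 h; antimigratory if wound remained open after DMSO controls closed. Trypan blue exclusion at end. Culture at 37 °C, 5% CO2.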

[2] = system: MDCK; experiment: Antimigratory activity against MDCK cells assessed as mean rate of migration by wound closure assay; format: functional, cell-based; details: Canis lupus familiaris; in short: as §1
[3] = system: T47D; experiment: Antimigratory activity against human T47D cells assessed as mean rate of migration by wound closure assay; format: functional, cell-based; in short: as §1
[4] = Therapeutic index, ratio of MLC for humanBT20 cells to MIC for BT20 cells; format: cell-based, BT-20; details: human, read-out: TI
[5] = system: BT-20; experiment: Antiproliferative activity against human BT20 cells assessed as reduction in cell number after 48 hrs by […] assay; format: functional; details: for MIC: Homo sapiens, 48 h
In short: (§2)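 BT-20 cells, 5,000/well, grown 24 h at 37 °C, 5% CO2 before treatment with a range of concentrations or 1% DMSO for 48 h. Cell number by WST-8 tetrazolium absorbance at 450 nm after 3 h, versus an initial plate read at time of dosing. Four wells per experiment, three independent experiments. IC50 fitted from 48 h mean cell numbers. MIC is significant reduction versus control (t-test).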

[6] = system: BT-20; experiment: Antiproliferative activity against human BT20 cells assessed as after 48 hrs by […]; format: functional, cell-based; details: BT-20, 48 h; in short: as §2
[7] = system: BT-20; experiment: Antimigratory activity against human BT20 cells assessed as mean rate of migration after 48 hrs by wound closure assay; format: functional
In short: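 Kinetic wound-closure assay in confluent BT-20 monolayers grown in MEM with 10% FBS, wounded 30 min after addition of a range of concentrations or DMSO. Wound area measured from digital images at 3–72 h post-wounding.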

[8] = system: BT-20; experiment: Activity against human BT20 cells by trypan blue exclusion assay

SMILES | MIC [5] [µM] | IC50 [6] [µM] | MIC [7] [µM] | Activity [1] | Activity [2] | Activity [3] | selectivity ratio [4] | MLC [5] [µM] | MLC [8] [µM]
CCCCCCCCO[C@H]1O[C@H](CO)[C@@H](O)[C@H](OCc2ccccc2)[C@H]1OCc1ccccc1 | 25 (≈ 11.8 µg/mL) | 52.9 |  |  |  |  | 3 | 75 (≈ 35.4 µg/mL) | 
CCCCCCCCO[C@H]1O[C@@H]2COC(=O)CC/C=C/CCC(=O)O[C@H]2[C@H](OC)[C@H]1OC | 50 (≈ 22.8 µg/mL) | 91.4 | 75 (≈ 34.2 µg/mL) | Active | Active | inactive | 6 | 300 (≈ 137 µg/mL) | 125 (≈ 57.1 µg/mL)
CCCCCCCCO[C@H]1O[C@@H]2COC(=O)CC[C@H]3O[C@@H]3CCC(=O)O[C@H]2[C@H](O)[C@H]1O | 50 (≈ 22.2 µg/mL) | 107 | 50 (≈ 22.2 µg/mL) | Active | Active | inactive | > 6 | >300 | 125 (≈ 55.6 µg/mL)
CCCCCCCCO[C@@H]1O[C@@H]2COC(c3ccccc3)O[C@H]2[C@H](O)[C@H]1O (stereo partly specified) | 50 (≈ 19 µg/mL) | 72.1 |  | Active | Active | inactive | 6 | 300 (≈ 114 µg/mL) | 

The next lines start with results.

MIC [5] [µM] | IC50 [6] [µM] | MIC [7] [µM] | SMILES | Activity [1] | Activity [2] | Activity [3] | selectivity ratio [4] | MLC [5] [µM] | MLC [8] [µM]
10 (≈ 6.09 µg/mL) | 85.1 |  | CCCCCCCCO[C@H]1O[C@@H]2COC(=O)CC/C=C/CCC(=O)O[C@H]2[C@H](OCc2ccccc2)[C@H]1OCc1ccccc1 | Active | Active | inactive | 30 | 300 (≈ 183 µg/mL) | 
25 (≈ 11.8 µg/mL) | 61.1 |  | CCCCCCCCO[C@@H]1O[C@H](CO)[C@@H](O)[C@H](OCc2ccccc2)[C@H]1OCc1ccccc1 |  |  |  | 4 | 100 (≈ 47.3 µg/mL) | 
10 (≈ 4.31 µg/mL) | 38.1 | 50 (≈ 21.5 µg/mL) | CCCCCCCCO[C@H]1O[C@@H]2COC(=O)CCCCCCC(=O)O[C@H]2[C@H](O)[C@H]1O | Active | Active | inactive | 5 | 50 (≈ 21.5 µg/mL) | 75 (≈ 32.3 µg/mL)
10 (≈ 3.8 µg/mL) | 47.1 |  | CCCCCCCCO[C@H]1O[C@@H]2COC(c3ccccc3)O[C@H]2[C@H](O)[C@H]1O (stereo partly specified) | Active | Active | inactive | 7.5 | 75 (≈ 28.5 µg/mL) | 
